UBC13 inh = UBC13 polyubiquitin chain formation inhibitors, primary screen, biochemical, TR-FRET, uHTS | AID 485273, 2010 | actives 0.47% (n = 330,000) | inhibition, % at 20 µM; in the data active = inhibition above about 45%, passing the limit was not always enough
Target sequence (P61088 whole entry, looked up): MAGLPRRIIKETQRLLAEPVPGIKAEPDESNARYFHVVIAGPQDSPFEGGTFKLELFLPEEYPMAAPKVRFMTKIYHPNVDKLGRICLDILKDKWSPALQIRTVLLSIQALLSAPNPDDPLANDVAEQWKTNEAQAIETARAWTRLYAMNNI
MEKK2 WT-MEK5 = modulators of MEK5 binding to wildtype MEKK2, primary screen, biochemical, multiplex bead flow cytometry, Alexa488-MEK5 | Mitogen-activated protein kinase kinase kinase 2 (Homo sapiens), Q9Y2U5 | Alexa488-MEK5 binding to MEKK2 WT; actives lie on both sides | binding response (% of control), % at 10 µM | actives 1.1% (n = 290,000) | AID 1531, 2009; in the data active = binding response below about 67% or above about 130%
MEKK3 PB1 HTS = modulators of MEKK3-MEK5 PB1 binding, primary screen, biochemical, wildtype MEKK3, multiplex bead flow cytometry, Alexa488-MEK5; actives 1.4% (n = 290,000); binding response (% of control), % at 10 µM; AID 1529, 2009; bead-based flow cytometry, Alexa488-MEK5 binding to MEKK3; actives lie on both sides; 0 = blocked by unlabeled MEK5, 100 = vehicle;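 active = binding response more than 3 SD above or below the average of its plate-row segment, actives on both sides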;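 also: Alexa488 bead fluorescence after subtracting the streptavidin-only scavenger bead signal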
Pemphigus Ab inh = inhibitors of pemphigus antibody binding to DSG3, primary screen, biochemical, bead-based, flow cytometry, scFv-GFP. DSG3-coupled beads, scFv-anti-DSG3-GFP binding; stronger effect = lower value. binding (percent of control), % at 10 µM. actives 0.48% (n = 310,000);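 active = binding more than 3 SD below its plate's average and above zero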;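 also: hits lower antibody fragment binding to DSG3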
MEKK2 mut-MEK5 = MEK5 binding signal on mutant MEKK2 PB1, primary screen, biochemical, multiplex bead flow cytometry, Alexa488-MEK5; actives 0.35% (n = 290,000); Alexa488-MEK5 binding to MEKK2 mutant; percent response, % at 10 µM; AID 1530, 2009; in the data active = percent response above about 24%, passing the limit was not always enough
Apaf-1 inh = inhibitors of human Apaf-1 apoptosome, primary screen, biochemical, DEVD-Rh110 fluorescence, uHTS; Apoptotic protease-activating factor 1 (Homo sapiens), O14727; reconstituted apoptosome caspase-3 activity; inhibition, % at 20 µM; actives 0.71% (n = 330,000); active = inhibition of at least 40% at 20 µM
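Material: reconstituted apoptosome with Apaf-1, cytochrome c, caspase-9, procaspase-3, dATP. Technique: Rh110 fluorescence intensity. Buffer or medium: pH 7.5 Hepes buffer with CHAPS, BSA, DTT. Times: 30 min plus 50 min, RT.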
Hits are given with their value; [ ] = another dose, or the depositor's remark. An excerpt weighted towards active compounds, which were near 3.2% of everything screened.

How did c1ccc(-c2nc(N3CCOCC3)sc2-c2ccccc2)cc1 do in these assays?
UBC13 inh: inactive; MEKK2 WT-MEK5: inactive; MEKK3 PB1 HTS: inactive; Pemphigus Ab inh: inactive; MEKK2 mut-MEK5: inactive; Apaf-1 inh: inactive

What do the screens show for `CCC1=Nc2cc(C(=O)NCCN3CCCC3)ccc2Sc2ccccc21`?
UBC13 inh: inactive; MEKK2 WT-MEK5: 135; MEKK3 PB1 HTS: inactive; Pemphigus Ab inh: inactive; MEKK2 mut-MEK5: inactive; Apaf-1 inh: inactive

How did Cc1ccc2cc(C3CC(c4ccco4)=NN3S(C)(=O)=O)c(Cl)nc2c1 (stereo not drawn) do in these assays?
UBC13 inh: inactive; MEKK2 WT-MEK5: inactive; MEKK3 PB1 HTS: inactive; Pemphigus Ab inh: inactive; MEKK2 mut-MEK5: inactive; Apaf-1 inh: inactive

Results for Cc1c(Cl)cccc1NC(=S)N1CCN(c2ccc([N+](=O)[O-])cn2)CC1 ?
UBC13 inh: inactive; MEKK2 WT-MEK5: inactive; MEKK3 PB1 HTS: inactive; Pemphigus Ab inh: 90; MEKK2 mut-MEK5: inactive; Apaf-1 inh: inactive

Results for COc1ccc(NC(=O)NCc2ccc3c(c2)OCO3)cc1 ?
UBC13 inh: inactive; MEKK2 WT-MEK5: inactive; MEKK3 PB1 HTS: inactive; Pemphigus Ab inh: 82; MEKK2 mut-MEK5: inactive; Apaf-1 inh: inactive

What do the screens show for `CC(=O)N1N=C(c2cccc(NS(C)(=O)=O)c2)CC1c1ccc2c(c1)OCO2` (stereo not drawn)?
UBC13 inh: inactive; MEKK2 WT-MEK5: inactive; MEKK3 PB1 HTS: inactive; Pemphigus Ab inh: inactive; MEKK2 mut-MEK5: inactive; Apaf-1 inh: inactive

How did CNC(=S)N1CCC(NC(=O)C23CC4CC(CC(C4)C2)C3)CC1 do in these assays?
UBC13 inh: inactive; MEKK2 WT-MEK5: inactive; MEKK3 PB1 HTS: inactive; Pemphigus Ab inh: inactive; MEKK2 mut-MEK5: inactive; Apaf-1 inh: inactive

Results for O=C1CCCN2N=C(SCC(=O)N3CCCCC3)SC2=N1 ?
UBC13 inh: inactive; MEKK2 WT-MEK5: inactive; MEKK3 PB1 HTS: inactive; Pemphigus Ab inh: inactive; MEKK2 mut-MEK5: inactive; Apaf-1 inh: inactive

How did CC(C)CN(C(=O)CN(C)C(=O)Cc1c(F)cccc1Cl)c1c(N)n(CC(C)C)c(=O)[nH]c1=O do in these assays?
Pemphigus Ab inh: inactive

Results for O=C(CSc1nc2nn(-c3ccccc3)c(=O)c-2c2n1CCCCC2)Nc1ccc(F)c(F)c1 ?
UBC13 inh: inactive; Pemphigus Ab inh: -12; Apaf-1 inh: inactive

What do the screens show for `C#CCOCCOCCOCCNc1nc(N2CCN(C(=O)C(Cc3cc4ccccc4[nH]3)n3cc(C(N)Cc4ccc(O)cc4)nn3)CC2)nc(N2CCN(C(=O)C(CCC(=O)O)n3cc(C(N)C(C)CC)nn3)CC2)n1` (stereo not drawn)?
UBC13 inh: inactive; Pemphigus Ab inh: inactive; Apaf-1 inh: inactive

What do the screens show for `CCC1=C[C@H]2CN(C1)Cc1c([nH]c3ccccc13)[C@@](C(=O)OC)(c1cc3c(cc1OC)N(C)[C@H]1[C@@](O)(C(=O)OC)[C@H](OC(C)=O)[C@]4(CC)C=CCN5CC[C@]31[C@@H]54)C2`?
MEKK2 WT-MEK5: 183.0; MEKK3 PB1 HTS: inactive; MEKK2 mut-MEK5: 32.0

What do the screens show for `CCOC(=O)C1=C(NC(=S)NC(=O)c2ccccc2)c2ccccc2CC1C(C)C` (stereo not drawn)?
UBC13 inh: inactive; MEKK2 WT-MEK5: inactive; MEKK3 PB1 HTS: inactive; Pemphigus Ab inh: inactive; MEKK2 mut-MEK5: inactive; Apaf-1 inh: inactive

What do the screens show for `O=C(N/N=C/c1ccc(OC(=O)c2ccc([N+](=O)[O-])cc2)cc1)c1cccnc1`?
UBC13 inh: inactive; MEKK2 WT-MEK5: inactive; MEKK3 PB1 HTS: inactive; Pemphigus Ab inh: 8.2; MEKK2 mut-MEK5: inactive; Apaf-1 inh: inactive

How did Cc1noc(C)c1NC(=O)Nc1ccc2c(c1)C(=O)N([C@H](C)CO)C[C@H](C)[C@@H](CN(C)S(=O)(=O)c1ccccc1)O2 do in these assays?
UBC13 inh: inactive; Pemphigus Ab inh: inactive; Apaf-1 inh: inactive

Results for Cn1ncc(Cl)c1C(=O)N/N=C/c1cc2c(cc1[N+](=O)[O-])OCO2 ?
UBC13 inh: inactive; MEKK2 WT-MEK5: inactive; MEKK3 PB1 HTS: inactive; Pemphigus Ab inh: 70.6; MEKK2 mut-MEK5: inactive; Apaf-1 inh: inactive

Results for CC(C)(C)NCc1cc(Cl)ccc1OCc1cccs1 ?
UBC13 inh: inactive; MEKK2 WT-MEK5: inactive; MEKK3 PB1 HTS: inactive; Pemphigus Ab inh: inactive; MEKK2 mut-MEK5: inactive; Apaf-1 inh: inactive

What do the screens show for `COc1ccc2cc3c(N)nn(C(=O)c4ccc(F)cc4)c3nc2c1`?
UBC13 inh: inactive; MEKK2 WT-MEK5: inactive; MEKK3 PB1 HTS: inactive; Pemphigus Ab inh: 62; MEKK2 mut-MEK5: inactive; Apaf-1 inh: inactive

What do the screens show for `Cc1c(C)n(C)c2ccc(C(=O)NCCCN3CCCC3)cc12`?
UBC13 inh: inactive; MEKK2 WT-MEK5: 142; MEKK3 PB1 HTS: inactive; Pemphigus Ab inh: inactive; MEKK2 mut-MEK5: inactive; Apaf-1 inh: inactive

How did CCOc1cccc(N2C(=O)CC(NNC(=O)c3ccc(Br)o3)C2=O)c1 (stereo not drawn) do in these assays?
UBC13 inh: inactive; MEKK2 WT-MEK5: inactive; MEKK3 PB1 HTS: inactive; Pemphigus Ab inh: inactive; MEKK2 mut-MEK5: inactive; Apaf-1 inh: inactive

How did COc1ccc(-c2cn3c(C)c(C(=O)Nc4cccc(NC(C)=O)c4)sc3n2)cc1 do in these assays?
UBC13 inh: inactive; MEKK2 WT-MEK5: inactive; MEKK3 PB1 HTS: inactive; Pemphigus Ab inh: 80; MEKK2 mut-MEK5: inactive; Apaf-1 inh: inactive

What do the screens show for `NS(=O)(=O)c1cc(C(=O)OCC(=O)N2CCc3ccccc3C2)ccc1Cl`?
UBC13 inh: inactive; Pemphigus Ab inh: inactive; Apaf-1 inh: inactive

What do the screens show for `COc1ccc(OC)c(C(=O)NC(CC(N)=O)c2ccc(N3CCN(c4ccccn4)CC3)c([N+](=O)[O-])c2)c1` (stereo not drawn)?
UBC13 inh: inactive; MEKK2 WT-MEK5: inactive; MEKK3 PB1 HTS: inactive; Pemphigus Ab inh: inactive; MEKK2 mut-MEK5: inactive; Apaf-1 inh: inactive

Results for COc1ccc(-c2cccc(-c3cc(=O)oc4ccc(C(C)(C)C)cc34)c2)cc1 ?
Pemphigus Ab inh: inactive; Apaf-1 inh: inactive

How did CNC(=O)c1ccc(-c2ccc(OC)cc2)s1 do in these assays?
UBC13 inh: inactive; MEKK2 WT-MEK5: inactive; MEKK3 PB1 HTS: inactive; Pemphigus Ab inh: inactive; MEKK2 mut-MEK5: inactive; Apaf-1 inh: inactive

How did COc1cc(NS(=O)(=O)c2ccc(Br)s2)cc(OC)c1 do in these assays?
UBC13 inh: inactive; MEKK2 WT-MEK5: -14.0; MEKK3 PB1 HTS: inactive; Pemphigus Ab inh: inactive; MEKK2 mut-MEK5: inactive; Apaf-1 inh: inactive

Results for Cc1cccc(Cl)c1NC(=S)N1CCN(c2ccc([N+](=O)[O-])cn2)CC1 ?
UBC13 inh: inactive; MEKK2 WT-MEK5: inactive; MEKK3 PB1 HTS: inactive; Pemphigus Ab inh: inactive; MEKK2 mut-MEK5: inactive; Apaf-1 inh: inactive

How did CCc1sc(C(=O)N(CCOC)c2c(N)n(Cc3ccccc3)c(=O)[nH]c2=O)cc1C do in these assays?
Pemphigus Ab inh: inactive

Results for COc1cccc2c1C(=O)c1c(O)c3c(c(O)c1C2=O)C[C@@](O)(C(=O)CO)C[C@@H]3O[C@H]1C[C@H](N)[C@@H](O)[C@H](C)O1 ?
UBC13 inh: inactive; MEKK2 WT-MEK5: 7.0; MEKK3 PB1 HTS: inactive; Pemphigus Ab inh: inactive; MEKK2 mut-MEK5: inactive; Apaf-1 inh: 56

What do the screens show for `CCN(C[C@H]1N[C@@](CC)(C(=O)OC)[C@H]2C(=O)N(Cc3ccccc3)C(=O)[C@@H]12)C(=O)COc1ccccc1`?
UBC13 inh: inactive; Pemphigus Ab inh: inactive; Apaf-1 inh: inactive

Results for COc1cc2c(cc1NC(=O)c1cc(-c3ccncc3)nc3ccccc13)oc1ccccc12 ?
UBC13 inh: inactive; MEKK2 WT-MEK5: 16; MEKK3 PB1 HTS: inactive; MEKK2 mut-MEK5: inactive; Apaf-1 inh: inactive

Screening data as filed in PubChem BioAssay.
